Assay results published in ChEMBL document CHEMBL1151718, “Design, synthesis, and biological characterization of a caspase 3/7 selective isatin labeled with 2-[18F]fluoroethylazide” (J Med Chem, 2008).
Active and inactive are the calls of the source. The rule behind the calls is not given here.

Assays:
[1] = Lipophilicity, log P of the compound; assay type: physicochemical; conditions: octanol/water
[2] = Metabolic stability in mouse liver S9 fraction at pH 7.4; assay type: ADME, subcellular; conditions: s9, pH 7.4
Summary of the method: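 Mouse liver homogenized in 50 mM Tris–150 mM KCl–HCl pH 7.4 and spun at 10000g for 30 min to give S9. Compound (10 µL of 10 mM stock) was incubated with S9 (20 µL of 33.26 mg/mL) and 0.5 mM NADPH in Tris-HCl pH 7.4 (1 mL total), 60 min at 37 °C in air. Stopped with ice-cold acetonitrile and analyzed by gradient reverse-phase HPLC.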

Caspase-3 (Mus musculus) = biological target: T1, Caspase-3 (Mus musculus) (UniProt P70677); test: Inhibition of caspase 3 in mouse RIF1 cells assessed as disruption of cisplatin-stimulated PARP induction by Western blot; assay type: cell-based; conditions: RIF-1
T1 sequence (whole entry): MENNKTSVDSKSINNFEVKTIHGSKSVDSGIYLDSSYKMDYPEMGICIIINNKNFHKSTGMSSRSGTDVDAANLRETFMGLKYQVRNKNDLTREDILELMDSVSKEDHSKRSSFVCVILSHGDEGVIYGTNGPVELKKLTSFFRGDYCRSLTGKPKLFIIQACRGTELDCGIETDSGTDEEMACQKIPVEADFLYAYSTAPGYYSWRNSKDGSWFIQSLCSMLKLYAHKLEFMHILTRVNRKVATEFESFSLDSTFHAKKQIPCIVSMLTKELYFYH
Summary of the method: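 RIF-1 murine fibrosarcoma cells were pretreated 15 min with caspase inhibitors (Z-VAD-FMK 100 µM as control), then given cisplatin 100 µM for 48 h. Lysates were made in RIPA with protease/phosphatase inhibitors, and 30 µg protein was run on 4–12% SDS-PAGE and blotted to PVDF. Probed with anti-cleaved PARP (89 kDa fragment) and α-tubulin loading control, detected by ECL.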

Caspase-3 = biological target: T2, Caspase-3 (Homo sapiens, UniProt P42574); test: Inhibition of human recombinant caspase 3 assessed as accumulation of 7-amino-4-methylcoumarin substrate
T2 sequence (P42574 whole entry): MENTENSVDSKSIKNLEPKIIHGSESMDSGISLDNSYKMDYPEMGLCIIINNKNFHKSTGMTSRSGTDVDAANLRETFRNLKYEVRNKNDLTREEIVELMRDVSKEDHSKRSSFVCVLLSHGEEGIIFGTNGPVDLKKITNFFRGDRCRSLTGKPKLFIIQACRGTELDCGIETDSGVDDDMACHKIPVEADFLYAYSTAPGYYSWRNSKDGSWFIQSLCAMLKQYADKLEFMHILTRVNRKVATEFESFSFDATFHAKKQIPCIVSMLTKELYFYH
Summary of the method: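 Substrates at 10 µM: Ac-DEVD-AMC (caspase 3), Ac-VEID-AMC (caspase 6), Ac-IETD-AMC (caspase 8), added after 10 min preincubation with inhibitor (5 pM–500 µM). Duplicates, two runs; EC50 by nonlinear regression.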

Caspase-8 = Caspase-8 (Homo sapiens, UniProt Q14790); test: Inhibition of human recombinant caspase 8 assessed as accumulation of 7-amino-4-methylcoumarin substrate
Summary of the method: (§1)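 Substrates at 10 µM: Ac-DEVD-AMC (caspase 3), Ac-VEID-AMC (caspase 6), Ac-IETD-AMC (caspase 8), added after 10 min preincubation with inhibitor (5 pM–500 µM). 7-AMC read after 30 min at ex 355/em 460 nm. Duplicates, two runs; EC50 by nonlinear regression.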

Caspase-1 = biological target: T3, Caspase-1 (Homo sapiens, UniProt P29466); test: Inhibition of human recombinant caspase 1 assessed as accumulation of 7-amino-4-methylcoumarin substrate
T3 sequence (P29466 whole entry): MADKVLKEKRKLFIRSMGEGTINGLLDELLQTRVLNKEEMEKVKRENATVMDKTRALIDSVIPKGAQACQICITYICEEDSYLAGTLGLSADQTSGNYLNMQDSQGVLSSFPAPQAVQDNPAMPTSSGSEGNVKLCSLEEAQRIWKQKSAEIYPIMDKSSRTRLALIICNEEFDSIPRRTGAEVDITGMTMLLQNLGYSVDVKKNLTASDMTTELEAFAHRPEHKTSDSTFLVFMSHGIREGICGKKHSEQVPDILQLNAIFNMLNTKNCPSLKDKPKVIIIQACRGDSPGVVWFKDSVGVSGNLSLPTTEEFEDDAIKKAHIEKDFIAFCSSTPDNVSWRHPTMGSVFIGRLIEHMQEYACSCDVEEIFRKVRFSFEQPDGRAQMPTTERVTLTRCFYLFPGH
Summary of the method: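 Recombinant human caspase 1 (0.5 units) at 37 °C in 100 mM HEPES pH 7.4, 0.1% CHAPS, 100 mM NaCl, 5 mM 2-mercaptoethanol, 2 mM EDTA, 10% sucrose, 5% DMSO final. Inhibitor (5 pM–500 µM, 9 concentrations) preincubated 10 min before adding 10 µM Ac-YVAD-AMC for 30 min. 7-AMC fluorescence read at ex 355/em 460 nm against no-enzyme controls. Duplicates, two runs; EC50 by nonlinear regression.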

Caspase-6 = biological target: T4, Caspase-6 (Homo sapiens, UniProt P55212); test: Inhibition of human recombinant caspase 6 assessed as accumulation of 7-amino-4-methylcoumarin substrate; summary of the method: as §1
T4 sequence (P55212 whole entry): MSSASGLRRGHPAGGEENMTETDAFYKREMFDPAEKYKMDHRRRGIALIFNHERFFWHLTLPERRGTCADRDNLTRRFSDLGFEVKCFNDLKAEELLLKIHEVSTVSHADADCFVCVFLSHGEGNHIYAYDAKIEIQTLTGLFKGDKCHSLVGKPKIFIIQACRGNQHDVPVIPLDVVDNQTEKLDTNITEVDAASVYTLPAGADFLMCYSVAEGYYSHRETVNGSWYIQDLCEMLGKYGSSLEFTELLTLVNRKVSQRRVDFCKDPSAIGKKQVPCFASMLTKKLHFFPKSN

Caspase-7 = biological target: T5, Caspase-7 (Homo sapiens, UniProt P55210); test: Inhibition of human recombinant caspase 7 assessed as accumulation of 7-amino-4-methylcoumarin substrate
T5 sequence (P55210 whole entry): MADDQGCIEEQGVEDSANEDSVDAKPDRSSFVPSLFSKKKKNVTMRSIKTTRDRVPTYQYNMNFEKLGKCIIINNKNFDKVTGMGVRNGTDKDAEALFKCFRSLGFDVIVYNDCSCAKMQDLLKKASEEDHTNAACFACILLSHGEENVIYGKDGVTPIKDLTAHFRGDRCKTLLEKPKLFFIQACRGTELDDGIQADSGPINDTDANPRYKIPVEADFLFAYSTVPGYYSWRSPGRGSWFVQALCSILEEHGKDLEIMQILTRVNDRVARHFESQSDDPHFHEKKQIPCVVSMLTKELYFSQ
Summary of the method: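 Isatin (5 pM–500 µM, 9 levels) preincubated 10 min, then Ac-DEVD-AMC (10 µM final) added for 30 min. 7-AMC fluorescence read at ex 355/em 460 nm against no-enzyme controls. EC50 by nonlinear regression; duplicates, two runs.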

[3] = Chemical stability assessed as half life; assay type: physicochemical
Plasma [4] = test: Metabolic stability in […] mouse plasma assessed as ratio of peak to total radioactivity present on chromatogram at 3.7 MBq, iv after 2 mins; assay type: ADME, organism-based, RIF-1; conditions: in vivo, in the assay text read “7.4 MBq” for “3.7 MBq”
Summary of the method: (§2)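 [¹⁸F]15 (7.4 MBq) injected iv into non-tumor-bearing C3H/hej mice. Plasma and liver were snap-frozen, extracted with ice-cold acetonitrile (liver homogenized), centrifuged and dried. Extracts were analyzed by reverse-phase C18 radio-HPLC (ammonium formate/methanol:acetonitrile gradient). Percent parent = parent peak relative to total chromatogram radioactivity. Plasma: average of 3 studies per time point; liver: individual results from two samples.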

[5] = Increase in drug uptake in mouse RIF1 cells after 60 mins relative to control; assay type: ADME, cell-based; conditions: rif-1, 1 h
Summary of the method: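 RIF-1 murine fibrosarcoma cells, plated in triplicate 2–3 days ahead, were exposed to CDDP at 100 µM or to vehicle (0.1% DMSO) for 48 h. About 10 µCi/well of the 18F tracer was then taken up for 60 min at 37 °C. Cells were collected, washed, resuspended in PBS and gamma-counted. Decay-corrected counts/min were normalised to mg protein (BCA), and the treated level was compared with the untreated one.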

Liver = test: Metabolic stability […] mouse liver assessed as ratio of peak to total radioactivity present on chromatogram at 3.7 MBq, iv after 2 mins; assay type: ADME, organism-based; conditions: in vivo; summary of the method: as §2
Plasma [6] = test: Metabolic stability in […] mouse plasma assessed as ratio of peak to total radioactivity present on chromatogram at 3.7 MBq, iv after 15 mins; assay type: ADME, organism-based; conditions: in vivo, 0.25 h; summary of the method: as §2

Sequence of Caspase-8 (Q14790 217-374 limits assumed): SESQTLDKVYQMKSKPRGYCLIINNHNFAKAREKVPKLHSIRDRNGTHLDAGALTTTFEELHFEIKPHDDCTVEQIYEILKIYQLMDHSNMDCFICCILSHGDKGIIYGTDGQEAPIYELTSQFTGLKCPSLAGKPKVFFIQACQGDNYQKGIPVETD
Sequence of Caspase-8 (Q14790 385-479 limits assumed): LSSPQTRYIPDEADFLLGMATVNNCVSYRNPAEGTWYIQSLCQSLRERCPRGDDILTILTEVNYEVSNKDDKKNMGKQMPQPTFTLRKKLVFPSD

O=C1C(=O)N(Cc2cn(CCF)nn2)c2ccc(S(=O)(=O)N3CCC[C@H]3COc3ccc(F)cc3F)cc21
logP [1]: 1.61

O=C1C(=O)N(Cc2ccc(F)cc2)c2ccc(S(=O)(=O)N3CCCC3)cc21
Stability [2]: Stable

O=C1C(=O)N(Cc2ccc(I)cc2)c2ccc(S(=O)(=O)N3CCC[C@H]3COc3ccccc3)cc21
Activity (Caspase-3 (Mus musculus)): inactive

O=C1C(=O)N(Cc2ccc(F)cc2)c2ccc(S(=O)(=O)N3CCC[C@H]3COc3ccccc3)cc21
EC50 (Caspase-3): 50.5 nM

O=C1C(=O)N(Cc2ccc(F)cc2)c2ccc(S(=O)(=O)N3CCC[C@H]3COCc3cn(CCF)nn3)cc21
EC50 (Caspase-8): > 5000 nM
EC50 (Caspase-3): 12.6 nM
EC50 (Caspase-1): > 5000 nM
EC50 (Caspase-6): > 5000 nM
EC50 (Caspase-7): 18.3 nM

O=C1C(=O)N(Cc2ccc(F)cc2)c2ccc(S(=O)(=O)N3CCC[C@H]3COC3CCOCC3)cc21
EC50 (Caspase-3): 10.7 nM

O=C1C(=O)N(Cc2ccc([125I])cc2)c2ccc(S(=O)(=O)N3CCC[C@H]3COc3ccccc3)cc21
half-life [3]: 59.9 days

O=C1C(=O)N(Cc2cn(CC[18F])nn2)c2ccc(S(=O)(=O)N3CCC[C@H]3COc3ccc(F)cc3F)cc21
Activity (Plasma [4]): 86.1%
fold change (FC) [5]: 1.5
Activity (Liver): 35.7%
Activity (Plasma [6]): 61.3%
